According to ChEMBL document CHEMBL1123609, “Synthesis, conformational considerations, and estrogen receptor binding of diastereoisomers and enantiomers of 1-[4-[2-(dimethylamino)ethoxy]phenyl]-1,2-diphenylbutane (dihydrotamoxifen)” (1987):

Tests used:
MCF7 [1] = experiment: Effect on the MCF-7 cell proliferation at 10e-7 M; format: functional, Homo sapiens
Outline: (§1)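 MCF-7 cells seeded at 5000 cells/mL; compounds added after 24 h, final 10^-8, 10^-7 and 10^-6 M, alone or with 10^-8 M estradiol. After 5 days of culture, monolayer fixed in 90% ethanol and stained with hematoxylin; absorbance read at 540 nm as a measure of cell number. Mean of four separate cultures, expressed as percentage of control.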

MCF7 [2] = experiment: Effect on the MCF-7 cell growth at 10e-6 M; format: functional, Homo sapiens; outline: as §1
MCF7 [3] = experiment: Effect on the MCF-7 cell proliferation at 10e-8 M; format: functional, Homo sapiens; outline: as §1
[4] = biological target: Estrogen receptor (Homo sapiens) (UniProt Q92731+P03372); experiment: Relative binding affinity for estrogen receptor of MCF-7 cells; format: cell-based; details: MCF7
Outline: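 Whole MCF-7 cells incubated 50 min at 37 °C with 10^-9 M [3H]estradiol, without or with test compound or unlabeled estradiol reference (10^-10 to 10^-6 M). Bound material extracted with EtOH and receptor-bound [3H]estradiol measured. RBA calculated as in the calf uterine cytosol competition assay.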

`CC/C(=C(\c1ccccc1)c1ccc(O)cc1)c1ccccc1.C[C@]12CC[C@@H]3c4ccc(O)cc4CC[C@H]3[C@@H]1CC[C@@H]2O` gave an Activity (MCF7 [1]) of 0.138, an Activity (MCF7 [2]) of 0.108 and an Activity (MCF7 [3]) of 0.229.
`CC/C(=C(/c1ccccc1)c1ccc(O)cc1)c1ccccc1.C[C@]12CC[C@@H]3c4ccc(O)cc4CC[C@H]3[C@@H]1CC[C@H]2O` showed an Activity (MCF7 [1]) of 0.607, an Activity (MCF7 [2]) of 0.41 and an Activity (MCF7 [3]) of 0.696.
Work on `CC/C(=C(\c1ccccc1)c1ccc(O)cc1)c1ccccc1` yielded an Activity (MCF7 [1]) of 0.12, an Activity (MCF7 [2]) of 0.131 and an Activity (MCF7 [3]) of 0.121.
With `CC[C@H](c1ccccc1)[C@@H](c1ccccc1)c1ccc(OCCN(C)C)cc1` the Relative binding affinity [4] was 0.04.
`CC[C@@H](c1ccccc1)[C@H](c1ccccc1)c1ccc(OCCN(C)C)cc1` gave a Relative binding affinity [4] of 0.02.
For `CC/C(=C(/c1ccccc1)c1ccc(O)cc1)c1ccccc1`, the Activity (MCF7 [1]) was 0.486, the Activity (MCF7 [2]) was 0.428 and the Activity (MCF7 [3]) was 0.557.
